Source: PubChem (several laboratories)
Sampled rows, rich in hits. Any-hit rate of the full collection: about 1.5%.
Dynein cargo inh = blocks dynein driven cargo transport along microtubules; 3617.4 mouse cells, GR-EGFP nuclear translocation imaging; test concentration mostly 20 µM; stimulated with dexamethasone, 1 µM; hits give low values; z-score, hits read low; 0.47% of 220,000 active; AID 1381;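 active = plate z-score of nuclear minus cytoplasmic receptor signal below a set negative limit, without overly bright fluorescence or cell loss, cut at about -3.5 in these data, passing the limit was not always enough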;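 also: z-score of nuclear minus cytoplasmic ring GR-EGFP intensity difference per well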
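Medium: Induction medium lacking tetracycline, stripped serum | Probe or stimulus: 1.0 µM final dexamethasone stimulus | Schedule: 48 h induction, then 1 h compound, then 30 min agonist, 37 °C | Signal: Automated 10x imaging of fixed Hoechst-stained cells | Evaluation: Per-cell GR-EGFP intensity, nucleus versus surrounding cytoplasmic ring, well-averaged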
L929 necroptosis = L929 zVAD cell death inhibition. viability rescue, % at 10 µM. 0.38% of 220,000 active. L929 zVAD necroptosis rescue, ATP luminescence, 24 h; with zVAD 60 µM;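 active = activation, scaled between plate controls, above about 75%, limit read from the data; inactive = activation under that limit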;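 also: 0% = zVAD with DMSO and 100% = DMSO alone without zVAD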
S1P4 antag = human S1P4 receptor antagonism; O95977; S1P4-expressing cells, antagonist mode, reporter read-out; inhibition, % at 4.98 µM; 0.26% of 220,000 active; AID 1510; in the data active = inhibition above about 29%;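 also: 0% = wells stimulated with agonist and 100% = vehicle wells without agonist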
Target sequence (O95977 whole entry, looked up): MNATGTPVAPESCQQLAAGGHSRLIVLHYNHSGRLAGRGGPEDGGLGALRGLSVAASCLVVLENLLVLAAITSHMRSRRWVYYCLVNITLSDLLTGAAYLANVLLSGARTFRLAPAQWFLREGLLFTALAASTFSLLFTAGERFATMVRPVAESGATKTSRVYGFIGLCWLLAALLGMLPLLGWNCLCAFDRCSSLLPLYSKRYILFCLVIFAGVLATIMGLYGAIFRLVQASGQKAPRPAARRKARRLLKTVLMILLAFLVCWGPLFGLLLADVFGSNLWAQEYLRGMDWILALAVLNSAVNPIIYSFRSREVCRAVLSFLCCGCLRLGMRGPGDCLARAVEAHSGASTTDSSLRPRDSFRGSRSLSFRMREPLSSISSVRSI
TNF necrop inh = blocks TNF-alpha induced death of Jurkat FADD-/- cells | Jurkat FADD-/- TNF necroptosis rescue, ATP luminescence, 24 h; 0 = TNF only, 100 = no-TNF cells | activation (protection from cell death), % at 10 µM | 0.068% of 220,000 active | AID 463075;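 active = activation, meaning protection from cell death, of at least 50% relative to plate controls; inactive = activation below 50%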;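 also: necroptosis triggered by 40 ng/mL TNF-alpha added together with compound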
S1P4 agonist = agonists of human S1P4 receptor. S1P4-expressing cell line, agonist reporter assay. activation, % at 4.98 µM. 0.35% of 220,000 active; in the data active = activation above about 11%;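 also: 0% = DMSO vehicle and 100% = reference agonist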
TbHK1 inh = blocks Trypanosoma brucei hexokinase 1 activity | recombinant TbHK1, G6PDH-coupled NADH A340 | inhibition, % at 10 µM | 0.11% of 220,000 active | AID 1430;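 active = inhibition of 50% or more in the single-dose primary screen; inactive = inhibition below 50%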
G6PDH counter = counter-screen for TbHK1 inhibitors: Leuconostoc G6PDH inhibition; shares compounds with TbHK1 inh; purified G6PDH, NADH absorbance, 1 h; inhibition, % at 10 µM; 7% of 210 active;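 active = at least 50% inhibition in the glucose-6-phosphate dehydrogenase coupled counterscreen; inconclusive = no clear call, values can overlap the other calls; inactive = inhibition below 50%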
TbHK1 rescreen = T. brucei hexokinase 1 inhibition, rescreen | shares compounds with TbHK1 inh | recombinant TbHK1, G6PDH-coupled NADH A340 absorbance | inhibition, % at 10 µM | 10% of 210 active | AID 2560;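 active = inhibition of at least 50% in both of the two screening runs; inconclusive = at least 50% in one run, below 50% in the other; inactive = inhibition below 50% in both runs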;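 also: 0% and 100% set by the maximum and minimum signal control wells on each plate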
Active calls of the source: *; ? = inconclusive; . = no result given.

SMILES	Dynein cargo inh	L929 necroptosis	S1P4 antag	TNF necrop inh	S1P4 agonist	TbHK1 inh	G6PDH counter	TbHK1 rescreen
Cc1ccc(CNC(=O)C2CNc3cc(C)ccc3O2)cc1 (configuration not stated)	0.78	0	-6	1	-1	58*	-7	16
O=S(=O)(NCCC1CC1(Cl)Cl)c1ccccc1 (configuration not stated)	0.45	0	9	2	-1	-1	.	.
CCCCSc1nnc(CCNC(=O)OC(C)(C)C)o1	-0.47	0	-3	0	1	6	.	.
OC(COCc1ccccc1)CN1CCCC1 (configuration not stated)	0.19	0	-16	2	0	60*	-4	-7
OCC1N=C(c2ccccn2)OC1c1ccccc1 (configuration not stated)	-0.087	0	-6	0	1	56*	0	0
O=C(NC(=S)NNS(=O)(=O)c1ccccc1)c1ccccc1[N+](=O)[O-]	0.62	0	-10	1	1	65*	-22	-1
COc1ccc(NC(=S)NCCc2c(C)[nH]c3ccc(OC)cc23)cc1	-0.33	0	-6	-2	0	3	.	.
Cc1cc2nc3ccc(=[N+](C)C)cc-3sc2cc1N	-2.8	5	-4	-33	6	66*	126*	77*
O=C(Nc1c[nH]c(=O)[nH]c1=O)c1ccc2c(c1)C(=O)N(c1cccc([N+](=O)[O-])c1)C2=O	1.3	0	-10	1	0	56*	84*	70*
S=C(Nc1cccc(Cl)c1)N(CCCN1CCCC1)Cc1cccn1Cc1ccc(Cl)cc1	0.55	-2	6	1	-2	51*	41	13
Fc1cccc(C2CCCCN2Cc2nc(C3CC3)no2)c1 (configuration not stated)	-0.39	1	-6	0	0	-1	.	.
CCOC(=O)CSC1=Nc2ccccc2C2=NC(CC(=O)NCc3ccc(OC)cc3)C(=O)N12 (configuration not stated)	-0.29	-1	-11	0	1	-7	.	.
Cc1cc(C(=O)NNS(=O)(=O)c2ccc(C(C)(C)C)cc2)nn1C(C)(C)C	-0.0015	1	-11	6	1	52*	-6	4
CCCCC(=O)NC(=S)NNS(=O)(=O)c1ccccc1	1.2	1	-14	1	0	56*	-17	2
CN(C)c1ccc2nc3ccc(=[N+](C)C)cc-3sc2c1	-1.9	3	-10	-15	0	75*	128*	77*
CCCCOC(=O)Cn1cnc2ccc(Br)cc2c1=O	2.1	0	-18	13	3	59*	-9	3
CC1(C)CC(=O)C(=C2SCCCS2)C(=O)C1	-0.16	.	5	2	0	-20	.	.
CC(=O)Nc1sc(C)c(C)c1C(=O)OCC(=O)Nc1cc(S(=O)(=O)N2CCCCC2)ccc1Cl	1.5	0	-13	0	1	8	.	.
Cc1cccc(C(=O)NC(=S)NNC(=O)Cc2ccccc2)c1	-0.2	0	1	0	1	67*	-14	-3
O=C(Cc1ccc(Cl)cc1)Nc1ccc(S(=O)(=O)Nc2cnc3ccccc3n2)cc1	-0.16	-4	-6	0	1	3	.	.
CSc1nc2n(n1)C(c1cc(Br)ccc1F)C(C(=O)N(C)C)=C(C)N2 (configuration not stated)	-0.79	0	-15	1	2	63*	-6	-7
CCCCCCCCCCCNC(=O)c1ccoc1C	-2.7	0	-4	-3	0	55*	-31	86*
Cc1c(Br)c(C(=O)NNC(=O)c2ccc(C(C)(C)C)cc2)nn1C	0.39	1	-5	0	1	0	.	.
Cc1ccc(N=Nc2ccc(O)c3ncccc23)cc1	-0.46	1	-12	-13	0	81*	-20	0
C/C(=N\NC(=O)c1ccccc1-n1cccc1)C1CC1	1.4	0	-9	1	3	0	.	.
SMILES	Dynein cargo inh	L929 necroptosis	S1P4 antag	TNF necrop inh	S1P4 agonist	TbHK1 inh	G6PDH counter	TbHK1 rescreen
COc1cc(CCC(=O)OCC(N)=O)cc(OC)c1OC	1	1	-3	0	1	56*	-6	-5
CN(CCO)C(=O)CCC(=O)Nc1ccc(S(N)(=O)=O)cc1	-0.33	0	-20	1	1	60*	-1	6
O=C(CCCc1ccccc1)Nc1ccc2c(c1)OCCO2	2	-1	6	9	1	11	.	.
CCCCCC(C(=O)O)C(C)CC(=O)NC1CCCCC1 (configuration not stated)	0.78	0	-8	-1	0	63*	-20	-7
CC(NC(=O)CCC(=O)c1ccc(F)cc1)C1CC2CCC1C2 (configuration not stated)	-0.47	1	3	0	-2	-8	.	.
O=[N+]([O-])c1ccc(CSc2nnc(SCc3ccc(Cl)cc3)s2)cc1	0.7	1	-12	2	0	7	.	.
CSc1cccc(NC(=O)C2CCCN2S(=O)(=O)c2ccc(Br)s2)c1 (configuration not stated)	-0.69	0	-15	0	-1	54*	21	14
C=CCn1c(SCC(=O)NCC(=O)OCC)nnc1-c1ccccn1	-0.28	0	-6	0	-1	50*	3	1
O=C(O)CCn1nnc(-c2cccs2)n1	-0.11	0	5	0	1	54*	-3	1
CCOC(=O)NC(NC(=O)OCC)C(=O)c1ccccc1	0.15	0	-26	1	1	65*	-5	-1
CCCCc1ccc(/C=C2/C(=O)ON=C2c2ccccc2)s1	0.61	1	-16	1	2	55*	-37	55*
Cn1c(NNC(=O)C(c2ccccc2)c2ccccc2)cc(=O)n(C)c1=O	0.47	3	7	0	1	4	.	.
O=C(O)COc1ccccc1C(Nc1ccccn1)c1cc(Cl)c2cccnc2c1O (configuration not stated)	0.54	0	-13	0	0	76*	-42	28
Cc1ccc(Cn2c(=O)sc3ccccc3c2=O)cc1	-0.44	0	-13	1	-1	1	.	.
CCOC(=O)Cc1csc(-n2sc3ccccc3c2=O)n1	-0.35	0	0	-5	0	66*	-22	69*
CCN1C(=O)S/C(=C/c2ccsc2)C1=O	-1	2	-1	1	-2	-43	.	.
